# Measurements from ChEMBL document CHEMBL1129079, “Synthesis and antiviral evaluation of certain disubstituted benzimidazole ribonucleosides” (J Med Chem, 1996).
# Assays:
# [1] = system: HFF; test: Cytotoxicity produced in human foreskin fibroblasts (HFF) cells was estimated by visual scoring of cells unaffected by virus infection in the plaque-reduction assay.; format: ADME, cell-based
# Outline: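 Uninfected HFF cells in the HCMV plaque-reduction plates, examined at 30-fold magnification; drug-induced cytopathology scored 0–4 on the day of staining for plaque counting.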
# [2] = system: Human alphaherpesvirus 1; test: Antiviral activity against herpes simplex virus type 1 (HSV-1) was performed by HSV-1 ELISA assays.; format: functional, organism-based
# Outline: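 HSV-1 strain KOS (used in most experiments); ELISA read-out, quadruplicate wells; IC50 from linear regression of percent inhibition against log drug concentration.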
# [3] = system: KB; test: Inhibitory activity against growth of human epidermoid oral carcinoma KB cell line; format: functional, cell-based
# Outline: (§1)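 KB cells grown in MEM with Hank's salts plus 10% calf serum; logarithmically growing cells, staining-based growth read-out, quadruplicate assays; IC50 from linear regression of percent inhibition vs log drug concentration.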
# [4] = system: Human betaherpesvirus 5; test: Antiviral activity against human cytomegalovirus (HCMV) in plaque reduction assay; format: functional, organism-based
# Outline: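 HCMV Towne strain (plaque-purified P0) on HFF monolayers; inoculum ~100 PFU in 0.2 mL; compounds dissolved in overlay medium; plaques counted after staining; IC50 from linear regression of percent inhibition vs log concentration; averages of duplicate or triplicate experiments.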
# [5] = system: Human betaherpesvirus 5; test: Antiviral activity against human cytomegalo virus (HCMV) in yield reduction assay; format: functional
# [6] = system: Human betaherpesvirus 5; test: Antiviral activity against human cytomegalovirus (HCMV) in yield reduction assay; format: functional
# [7] = system: KB; test: Inhibitory activity against growth of KB cell.; format: functional, cell-based; settings: Homo sapiens; outline: as §1
Compound,IC50 [1] [µM],IC50 [2] [µM],IC50 [3] [µM],IC50 [4] [µM],IC90 [5] [µM],IC90 [6] [µM],IC50 [7] [µM]
OC[C@H]1O[C@@H](n2c(=S)[nH]c3ccc(Cl)cc32)[C@H](O)[C@@H]1O,> 100,> 100,> 100,> 100,,,
O=[N+]([O-])c1ccc2[nH]c(Cl)nc2c1,20,21,,6,,,
OC[C@H]1O[C@@H](n2c(Cl)nc3cc(Cl)c(Cl)cc32)[C@H](O)[C@@H]1O,,,,2.8,1.3,,
Nc1ccc2nc(Cl)n(C3O[C@H](CO)[C@@H](O)[C@H]3O)c2c1 (stereo partly specified),> 300,> 100,,> 100,,,
CSc1nc2ccc(Cl)cc2n1C1O[C@H](CO)[C@@H](O)[C@H]1O (stereo partly specified),> 100,< 100,,> 100,,,
OC[C@H]1OC(n2c(Cl)nc3ccc(Cl)cc32)[C@H](O)[C@@H]1O (stereo partly specified),> 100,> 100,,58,,52,
OC[C@H]1OC(n2c(Cl)nc3cc(Cl)ccc32)[C@H](O)[C@@H]1O (stereo partly specified),> 100,> 100,,150,,100,
Nc1ccc2c(c1)nc(Cl)n2C1O[C@H](CO)[C@@H](O)[C@H]1O (stereo partly specified),> 300,,,> 300,,,
OC[C@H]1OC(n2c(SCc3ccccc3)nc3ccc(Cl)cc32)[C@H](O)[C@@H]1O (stereo partly specified),> 100,> 100,,> 100,,,
COc1nc2ccc(Cl)cc2n1C1O[C@H](CO)[C@@H](O)[C@H]1O (stereo partly specified),> 100,> 100,> 100,> 100,,,
OC[C@H]1O[C@@H](n2cnc3cc(Cl)c(Cl)cc32)[C@H](O)[C@@H]1O [DICHLORORIBOBENZIMIDAZOLE],,,,,,19,
Nc1nc2c(ncn2COC(CO)CO)c(=O)[nH]1 [GANCICLOVIR],> 100,,,,1.6,,> 100
